Measurements reported in ChEMBL document CHEMBL5352413, “Discovery of small-molecules targeting the CCL20/CCR6 axis as first-in-class inhibitors for inflammatory bowel diseases” (Eur J Med Chem, 2022).
The source made the active and inactive calls. No cut-off for these calls is given here.

Tests used:
[1] = tested on: CD4+ve Th; test: Cytotoxicity against human CD4+ve Th cells upto 100 uM incubated for 3 hrs by annexin/PI staining based flow cytometry; format: toxicity, cell-based
In short: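 Memory CD4+ T cells from healthy-donor PBMC (Ficoll, magnetic isolation, >95% purity), 20×10^4 cells exposed to compound at 5–500 μM for 3 h at 37 °C, 5% CO2; viability by annexin/propidium iodide flow cytometry.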

[2] = target: T1, C-C chemokine receptor type 6 (Homo sapiens) (UniProt P51684); test: Agonist activity at CCR6 (unknown origin) transfected in HEK293T cells assessed as mini-Gi recruitment at 0.030 to 300 uM measured for 20 mins by NanoBiT assay; format: functional, cell-based; settings: dose 0.03-300 µM
T1 sequence (whole entry): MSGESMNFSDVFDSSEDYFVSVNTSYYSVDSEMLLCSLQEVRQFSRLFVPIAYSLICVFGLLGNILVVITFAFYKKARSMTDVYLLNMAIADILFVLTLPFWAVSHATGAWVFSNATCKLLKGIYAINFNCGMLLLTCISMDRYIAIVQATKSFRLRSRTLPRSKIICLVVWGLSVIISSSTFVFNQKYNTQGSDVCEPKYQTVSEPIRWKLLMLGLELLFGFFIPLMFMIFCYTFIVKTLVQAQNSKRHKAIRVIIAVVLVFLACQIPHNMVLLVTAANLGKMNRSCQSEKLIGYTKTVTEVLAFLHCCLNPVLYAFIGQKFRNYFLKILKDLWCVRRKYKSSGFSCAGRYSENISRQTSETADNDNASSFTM
In short: (§1)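 HEK293T cells (DMEM, 10% FBS) co-transfected with SmBiT C-tagged CCR6 or CCR5 and LgBiT N-tagged human β-arrestin-1 or miniGi; harvested 24 h later, loaded with coelenterazine h 15 min at 37 °C, 10^5 cells/well. Luminescence from recruitment induced by compound (30 nM–300 μM) read for 20 min; CCL20 (30 pM–300 nM) positive control.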

[3] = tested on: Mus musculus; test: Anti-inflammatory activity against zymosan-induced peritonitis mouse model assessed as decrease in MPO activity in peritoneal lavage at 1 mg/kg, sc administrated 1 hr prior to zymosan administration and measured after 4 hrs by absorbance based assay; format: functional, organism-based; settings: time 5.0 hrs
In short: (§2)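 Mice fasted 2 h, then zymosan A 5 mg/mL in PBS (0.2 mL) i.p. Compound 1 mg/kg s.c. (vehicle 1% DMSO in saline, 10 mL/kg) 1 h before zymosan, or also 2 h after. Lavage at 4 h with 3 mL PBS, EDTA, heparin; centrifuged; supernatant protein by BCA (mg/mL); pellet MPO (mU/mL) or flow cytometry.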

[4] = tested on: Mus musculus; test: Anti-inflammatory activity against zymosan-induced peritonitis mouse model assessed as decrease in MPO activity in peritoneal lavage at 1 mg/kg, sc administrated 1 hr before and 2 hrs after zymosan administration and measured after 2 hrs by absorbance based assay; format: functional, organism-based; settings: time 5.0 hrs; in short: as §2
[5] = tested on: Mus musculus; test: Anti-inflammatory activity against zymosan-induced peritonitis mouse model assessed as decrease in total proteins in peritoneal lavage at 1 mg/kg, sc administrated 1 hr prior to zymosan administration and measured after 4 hrs by BCA assay; format: functional, organism-based; settings: time 5.0 hrs; in short: as §2
[6] = target: T1, C-C chemokine receptor type 6 (Homo sapiens); test: Agonist activity at CCR6 (unknown origin) transfected in HEK293T cells assessed as beta-arrestin-1 recruitment at 0.030 to 300 uM measured for 20 mins by NanoBiT assay; format: functional, cell-based; settings: dose 0.03-300 µM; in short: as §1
[7] = tested on: Mus musculus; test: Anti-colitis activity against TNBS-induced colitis Swiss mouse model assessed as decrease in neutrophil infiltration by measuring MPO activity in lung at 1 mg/kg, sc bid for 3 days by absorbance based assay; format: functional, organism-based; settings: time 3.0 day
In short: (§3)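 Female CD1 Swiss mice (7–12 weeks) skin-sensitized, then after 20 h fast given 5 mg TNBS in 50% ethanol intrarectally 6 days later. Compound 1 mg/kg or vehicle (1% DMSO in saline, 10 mL/kg) s.c. twice daily, 8 h apart, days 1–4; euthanized day 4. DAI from daily weight, stool, bleeding by blinded observers; macroscopic score; colon/lung MPO.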

[8] = tested on: Mus musculus; test: Anti-colitis activity against TNBS-induced colitis Swiss mouse model assessed as decrease in macroscopic injury at 1 mg/kg, sc bid for 3 days; format: functional, organism-based; settings: time 3.0 day; in short: as §3
[9] = target: C-C chemokine receptor type 5 (Homo sapiens) (UniProt P51681); test: Agonist activity at CCR5 (unknown origin) transfected in HEK293T cells assessed as beta-arrestin-1 recruitment at 0.030 to 300 uM measured for 20 mins by NanoBiT assay; format: functional, cell-based; settings: dose 0.03-300 µM; in short: as §1
[10] = tested on: Mus musculus; test: Anti-inflammatory activity against zymosan-induced peritonitis mouse model assessed as decrease in total proteins in peritoneal lavage at 1 mg/kg, sc administrated 1 hr before and 2 hrs after zymosan administration and measured after 2 hrs by BCA assay; format: functional, organism-based; settings: time 5.0 hrs; in short: as §2
[11] = target: T1, C-C chemokine receptor type 6 (Homo sapiens); test: Antagonist activity at CCR6 (unknown origin) transfected in HEK293T cells assessed as CCL20-induced beta-arrestin-1 recruitment at 0.030 to 300 uM measured for 20 mins by NanoBiT assay; format: functional, cell-based; settings: filed as antagonist, dose 0.03-300 µM
In short: (§4)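 NanoBiT complementation in co-transfected HEK293T cells (SmBiT-tagged CCR6 or CCR5, LgBiT-tagged β-arrestin-1 or miniGi), coelenterazine h 15 min at 37 °C. After compound exposure (30 nM–300 μM), cells were stimulated with CCL20 10 nM (CCR6) or CCL5 5 nM (CCR5) and inhibition of chemokine-induced recruitment was monitored by luminescence.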

[12] = tested on: CD4+ve Th; test: Inhibition of cell migration of CCL20-induced human CD4+ve Th cells expressing CCR6 at 50 uM incubated for 3 hrs by FACS analysis; format: functional, cell-based
In short: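 Memory CD4+ T cells (20×10^4) in upper chamber of 5.0 μm transwell in IMDM with 0.5% BSA, preincubated with compound (0.5–50 μM) 15 min at 4 °C; 500 ng/ml CCL20 in lower chamber. After 3 h at 37 °C, migrated cells counted with counting beads by flow cytometry; migration index = CCL20-driven / medium-only migration; duplicate or triplicate.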

[13] = tested on: Mus musculus; test: Anti-inflammatory activity against zymosan-induced peritonitis mouse model assessed as decrease in neutrophil recruitment in peritoneal lavage at 1 mg/kg, sc administrated 1 hr prior to zymosan administration and measured after 4 hrs by PI staining based flow cytometry; format: functional, organism-based; settings: time 5.0 hrs; in short: as §2
[14] = tested on: Mus musculus; test: Anti-colitis activity against TNBS-induced colitis Swiss mouse model assessed as decrease in neutrophil infiltration by measuring MPO activity in colon at 1 mg/kg, sc bid for 3 days by absorbance based assay; format: functional, organism-based; settings: time 3.0 day; in short: as §3
[15] = tested on: Mus musculus; test: Anti-colitis activity against TNBS-induced colitis Swiss mouse model assessed as decrease in disease activity index at 1 mg/kg, sc bid for 3 days; format: functional, organism-based; settings: time 3.0 day; in short: as §3
[16] = target: C-C chemokine receptor type 5 (Homo sapiens) (UniProt P51681); test: Antagonist activity at CCR5 (unknown origin) transfected in HEK293T cells assessed as CCL5-induced beta-arrestin-1 recruitment at 0.030 to 300 uM measured for 20 mins by NanoBiT assay; format: functional, cell-based; settings: filed as antagonist, dose 0.03-300 µM; in short: as §4
[17] = target: T1, C-C chemokine receptor type 6 (Homo sapiens); test: Antagonist activity at CCR6 (unknown origin) transfected in HEK293T cells assessed as CCL20-induced mini-Gi recruitment at 0.030 to 300 uM measured for 20 mins by NanoBiT assay; format: functional, cell-based; settings: filed as antagonist, dose 0.03-300 µM; in short: as §4

Sequence of C-C chemokine receptor type 5 (Homo sapiens) (P51681 whole entry, looked up): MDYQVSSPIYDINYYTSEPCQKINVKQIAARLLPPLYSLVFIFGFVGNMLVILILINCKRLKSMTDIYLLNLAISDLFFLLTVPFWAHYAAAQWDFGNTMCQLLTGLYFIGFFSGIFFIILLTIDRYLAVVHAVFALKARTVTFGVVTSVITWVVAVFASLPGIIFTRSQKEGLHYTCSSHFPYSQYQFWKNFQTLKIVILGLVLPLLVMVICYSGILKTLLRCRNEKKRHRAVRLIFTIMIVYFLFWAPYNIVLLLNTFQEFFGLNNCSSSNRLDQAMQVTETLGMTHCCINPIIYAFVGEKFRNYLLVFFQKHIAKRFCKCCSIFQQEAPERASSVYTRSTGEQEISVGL

Activity [2]	Activity [6]	Activity [9]	Activity [11]	Activity [16]	Activity [17]	SMILES	Activity [1]	Activity [3]	Activity [4]	Activity [5]	Activity [7]	Activity [8]	Activity [10]	inhibition [12]	Activity [13]	Activity [14]	Activity [15]
inactive	inactive	inactive	Active	Active	Active	Cc1c(C(=O)Nc2ccc(C(F)(F)F)cc2)oc2ccccc12	Non-Toxic	inactive	Active	inactive	Active	Active	Active	Active	inactive	Active	Active
–	–	–	–	–	–	Cc1c(C(=O)Nc2cccc(F)c2)oc2ccccc12	Non-Toxic	–	–	–	–	–	–	–	–	–	–
–	–	–	–	–	–	C/C(=N\Nc1ccc2ccccc2n1)c1cccc(C(F)(F)F)c1	Non-Toxic	–	–	–	–	–	–	–	–	–	–
